Experimental data reported in ChEMBL document CHEMBL1132565 (J Med Chem, 1999).
pIC50, pKi: −log10 of the molar value. Active and inactive are the calls of the source.

Experiments:
Mus musculus [1] = assay: Antinociceptive activity after subcutaneous administration in mice; the highest dose tested, 100 uM/Kg, was unable to produce a significant analgesia.; assay type: functional, organism-based
Method in brief: (§1)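 Male CD-1 mice (25-30 g), peptide dissolved in sterile Ringer's solution and injected subcutaneously at 0.05 mL/10 g, 5-8 animals per dose. Hot plate at 55 °C, latency to back-paw licking or escape jump recorded. Cut-off 15 s. Mice not responding within 5 s before drug were excluded. Testing every 15 min for the first hour, then every 30 min. %MPE calculated. AD50 with 95% CL by Litchfield-Wilcox.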

[2] = target: Delta-type opioid receptor (Mus musculus, UniProt P32300); assay: Displacement of [3H]NLT from Opioid receptor delta 1 of adult male mouse brain.
Sequence of Delta-type opioid receptor (P32300 whole entry): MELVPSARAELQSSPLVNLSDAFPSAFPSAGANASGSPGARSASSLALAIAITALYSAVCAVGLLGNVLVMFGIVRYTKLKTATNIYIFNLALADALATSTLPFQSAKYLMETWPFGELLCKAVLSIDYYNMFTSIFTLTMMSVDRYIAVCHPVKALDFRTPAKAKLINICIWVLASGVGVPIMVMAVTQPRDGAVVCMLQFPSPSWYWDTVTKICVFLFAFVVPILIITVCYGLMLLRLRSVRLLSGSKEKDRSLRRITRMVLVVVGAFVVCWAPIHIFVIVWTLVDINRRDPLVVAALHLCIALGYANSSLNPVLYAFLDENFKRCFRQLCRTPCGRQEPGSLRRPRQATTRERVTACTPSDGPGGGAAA

Cavia porcellus = species: Cavia porcellus; assay: In vitro concentration required to inhibit electrically evoked twitch in isolated guinea pig ileum.; assay type: functional
Method in brief: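 Myenteric plexus-longitudinal muscle strips from male guinea pig small intestine, field-stimulated with supramaximal bipolar rectangular pulses. Inhibition of the electrically evoked twitch measured. IC50 taken from concentration-response curves, at least six tissues.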

Mu-type opioid receptor = Mu-type opioid receptor (Mus musculus, UniProt P42866); assay: Displacement of [3H]-DAGO from Opioid receptor mu 1 of adult male mouse brain.; assay type: tissue-based
Sequence of Mu-type opioid receptor (P42866 whole entry): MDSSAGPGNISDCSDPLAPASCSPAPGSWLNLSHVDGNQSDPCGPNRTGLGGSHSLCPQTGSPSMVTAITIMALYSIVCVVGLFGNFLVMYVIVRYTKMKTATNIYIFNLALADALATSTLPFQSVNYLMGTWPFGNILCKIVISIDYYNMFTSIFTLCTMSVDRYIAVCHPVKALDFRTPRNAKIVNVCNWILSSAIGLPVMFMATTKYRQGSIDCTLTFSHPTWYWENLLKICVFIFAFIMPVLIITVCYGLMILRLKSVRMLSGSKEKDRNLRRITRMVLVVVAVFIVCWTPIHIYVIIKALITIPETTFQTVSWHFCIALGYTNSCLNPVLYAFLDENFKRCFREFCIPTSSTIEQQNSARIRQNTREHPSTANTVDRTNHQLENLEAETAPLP
Method in brief: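 Crude membranes from adult male Albino Swiss mouse brain, pre-incubated 30 min at 25 °C to remove endogenous opioids. Competition against [3H]DAGO 0.5 nM on 1 mg membrane protein in 50 mM Tris-HCl pH 7.4, 35 °C for 90 min. Nonspecific binding defined with 10 µM naloxone, 12 inhibitor concentrations. GF/B filtration and scintillation counting. Ki from competition curves, run in triplicate.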

Mus musculus [3] = species: Mus musculus; assay: In vitro concentration required to inhibit electrically evoked twitch in isolated mouse vas deferens.; assay type: functional
Method in brief: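 Mouse vas deferens field-stimulated with supramaximal bipolar rectangular pulses. Inhibition of the electrically evoked twitch measured. IC50 taken from concentration-response curves, at least six tissues.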

Mus musculus [4] = assay: Antinociceptive activity after subcutaneous administration in mice.; assay type: functional; method in brief: as §1
Mus musculus [5] = assay: Antinociceptive activity after subcutaneous administration in mice was determined in analgesia hotplate test; assay type: functional; method in brief: as §1
[6] = Half-life time of enzymatic breakdown in mouse brain.; assay type: ADME
Method in brief: (§2)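 Methanol added to stop each sample, followed by centrifugation. Residual activity in the supernatant was bioassayed on GPI or MVD and expressed as % of time-0 recovery. Three experiments.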

[7] = Half-life time of enzymatic breakdown in mouse liver.; assay type: ADME; method in brief: as §2
Mus musculus [8] = assay: Antinociceptive activity after subcutaneous administration in mice. p<0.05 vs dermorphin; assay type: functional; method in brief: as §1

SMILES | AD50 (Mus musculus [1]) | pKi [2] | pIC50 (Cavia porcellus) | pKi (Mu-type opioid receptor) | pIC50 (Mus musculus [3]) | AD50 (Mus musculus [4]) [µM/kg] | AD50 (Mus musculus [5]) [µM/kg] | half-life [6] [h] | half-life [7] [h] | AD50 (Mus musculus [8]) [µM/kg]
CC(C)[C@H](NC(=O)[C@H](CC(=O)O)NC(=O)[C@H](Cc1ccccc1)NC(=O)[C@@H](C)NC(=O)[C@@H](N)Cc1ccc(O)cc1)C(=O)N[C@H](C(=O)N[C@H](C)C(N)=O)C(C)C | inactive |  |  |  |  |  |  |  |  | 
CC(C)[C@H](NC(=O)[C@H](CC(=O)O)NC(=O)[C@H](Cc1ccccc1)NC(=O)[C@@H](C)NC(=O)[C@@H](N)Cc1ccc(O)cc1)C(=O)N[C@H](C(=O)N[C@@H](CO)C(N)=O)C(C)C |  | 7.52 | 5.85 | 5.96 | 8.37 |  |  |  |  | 
CC(=O)O[C@H]1[C@H](O)[C@@H](O)[C@@H](O)O[C@@H]1COC(=O)[C@@H](CO)NC(=O)[C@@H](NC(=O)[C@@H](NC(=O)[C@H](CC(=O)O)NC(=O)[C@H](Cc1ccccc1)NC(=O)[C@@H](C)NC(=O)[C@@H](N)Cc1ccc(O)cc1)C(C)C)C(C)C |  |  |  |  |  | 70 |  |  |  | 
CC(=O)O[C@@H]1[C@H](O)[C@@H](O)[C@@H](O)O[C@@H]1COC(=O)[C@H](C)NC(=O)[C@@H]1CCCN1C(=O)[C@H](Cc1ccc(O)cc1)NC(=O)CNC(=O)[C@H](Cc1ccccc1)NC(=O)[C@@H](C)NC(=O)[C@@H](N)Cc1ccc(O)cc1 |  | < 5.30 | 8.22 | 7.95 | 7.19 | 6.6 |  |  |  | 
CC(C)[C@H](NC(=O)[C@H](CC(=O)O)NC(=O)[C@H](Cc1ccccc1)NC(=O)[C@@H](C)NC(=O)[C@@H](N)Cc1ccc(O)cc1)C(=O)N[C@H](C(=O)N[C@H](C)C(=O)O[C@H]1O[C@H](O)[C@H](O)[C@@H](O)[C@H]1O)C(C)C |  |  |  |  |  |  | 19 |  |  | 
C[C@H](NC(=O)[C@@H]1CCCN1C(=O)[C@H](Cc1ccc(O)cc1)NC(=O)CNC(=O)[C@H](Cc1ccccc1)NC(=O)[C@@H](C)NC(=O)[C@@H](N)Cc1ccc(O)cc1)C(=O)OC[C@H]1O[C@H](O)[C@H](O)[C@@H](O)[C@H]1O |  | 5.55 | 8.40 | 8.60 | 7.26 |  | 1.1 |  |  | 
CC(=O)O[C@H]1[C@H](O)[C@@H](O)[C@@H](O)O[C@@H]1COC(=O)[C@H](CO)NC(=O)[C@@H]1CCCN1C(=O)[C@H](Cc1ccc(O)cc1)NC(=O)CNC(=O)[C@H](Cc1ccccc1)NC(=O)[C@@H](C)NC(=O)[C@@H](N)Cc1ccc(O)cc1 |  |  | 8.09 |  | 7.74 | 4.6 |  | 1.5 | 1 | 
CC(=O)O[C@H]1[C@H](O)[C@@H](O)[C@@H](O)O[C@@H]1COC(=O)[C@H](CO)NC(=O)[C@@H](NC(=O)[C@@H](NC(=O)[C@H](CC(=O)O)NC(=O)[C@H](Cc1ccccc1)NC(=O)[C@@H](C)NC(=O)[C@@H](N)Cc1ccc(O)cc1)C(C)C)C(C)C |  | 7.55 | 5.72 | 5.72 | 8.57 |  |  | > 4 | 4 | 
CC(C)[C@H](NC(=O)[C@H](CC(=O)O)NC(=O)[C@H](Cc1ccccc1)NC(=O)[C@@H](C)NC(=O)[C@@H](N)Cc1ccc(O)cc1)C(=O)N[C@H](C(=O)N[C@H](CO)C(=O)OC[C@H]1O[C@H](O)[C@H](O)[C@@H](O)[C@@H]1O)C(C)C |  |  |  |  |  |  | 44 |  |  | 
CC(C)[C@H](NC(=O)[C@H](CC(=O)O)NC(=O)[C@H](Cc1ccccc1)NC(=O)[C@@H](C)NC(=O)[C@@H](N)Cc1ccc(O)cc1)C(=O)N[C@H](C(=O)NCC(N)=O)C(C)C [DELTORPHIN C] |  |  | 5.91 | 5.70 | 9.70 | 87 |  | 4 | 1.83 | 
CC(=O)O[C@H]1[C@@H](OC(=O)[C@@H](C)NC(=O)[C@@H](NC(=O)[C@@H](NC(=O)[C@H](CC(=O)O)NC(=O)[C@H](Cc2ccccc2)NC(=O)[C@@H](C)NC(=O)[C@@H](N)Cc2ccc(O)cc2)C(C)C)C(C)C)O[C@H](O)[C@H](O)[C@H]1O |  |  |  |  |  |  | 61 |  |  | 
C[C@@H](NC(=O)[C@@H](N)Cc1ccc(O)cc1)C(=O)N[C@@H](Cc1ccccc1)C(=O)NCC(=O)N[C@@H](Cc1ccc(O)cc1)C(=O)N1C[C@H](O)C[C@H]1C(=O)N[C@@H](CCCCN)C(N)=O |  | 5.85 | 8.68 | 9.30 | 7.46 |  |  | 0.5 | 0.333 | 0.9
CC(C)[C@H](NC(=O)[C@H](CC(=O)O)NC(=O)[C@H](Cc1ccccc1)NC(=O)[C@@H](C)NC(=O)[C@@H](N)Cc1ccc(O)cc1)C(=O)N[C@H](C(=O)N[C@@H](CO)C(=O)OC[C@H]1O[C@H](O)[C@H](O)[C@@H](O)[C@@H]1O)C(C)C |  | 7.64 | 5.80 | 6.06 | 8.51 |  |  | > 4 | 3 | 
CC(=O)O[C@H]1[C@@H](OC(=O)[C@H](C)NC(=O)[C@@H](NC(=O)[C@@H](NC(=O)[C@H](CC(=O)O)NC(=O)[C@H](Cc2ccccc2)NC(=O)[C@@H](C)NC(=O)[C@@H](N)Cc2ccc(O)cc2)C(C)C)C(C)C)O[C@H](O)[C@H](O)[C@H]1O |  | 6.80 | < 5.70 | 5.55 | 7.37 |  |  |  |  | 
CC(C)[C@H](NC(=O)[C@H](CC(=O)O)NC(=O)[C@H](Cc1ccccc1)NC(=O)[C@@H](C)NC(=O)[C@@H](N)Cc1ccc(O)cc1)C(=O)N[C@H](C(=O)N[C@@H](C)C(=O)O[C@H]1O[C@H](O)[C@H](O)[C@@H](O)[C@H]1O)C(C)C |  | 6.75 | < 5.70 | 5.80 | 7.44 |  |  |  |  | 
C[C@@H](NC(=O)[C@@H](N)Cc1ccc(O)cc1)C(=O)N[C@@H](Cc1ccccc1)C(=O)NCC(=O)N[C@@H](Cc1ccc(O)cc1)C(=O)N1CCC[C@H]1C(=O)N[C@@H](CO)C(N)=O [DERMORPHIN] |  |  | 8.82 | 8.96 | 7.72 | 2.4 |  | 0.333 | 0.167 | 
CC(C)[C@H](NC(=O)[C@H](CC(=O)O)NC(=O)[C@H](Cc1ccccc1)NC(=O)[C@@H](C)NC(=O)[C@@H](N)Cc1ccc(O)cc1)C(=O)N[C@H](C(=O)N[C@@H](C)C(N)=O)C(C)C |  | 7.40 | < 5.70 | 5.72 | 8.16 |  |  |  |  | 
C[C@H](NC(=O)[C@@H]1CCCN1C(=O)[C@H](Cc1ccc(O)cc1)NC(=O)CNC(=O)[C@H](Cc1ccccc1)NC(=O)[C@@H](C)NC(=O)[C@@H](N)Cc1ccc(O)cc1)C(N)=O |  | 5.95 | 8.80 | 8.92 | 7.62 |  |  |  |  | 
C[C@@H](NC(=O)[C@@H](N)Cc1ccc(O)cc1)C(=O)N[C@@H](Cc1ccccc1)C(=O)NCC(=O)N[C@@H](Cc1ccc(O)cc1)C(=O)N1CCC[C@H]1C(=O)N[C@@H](CO)C(=O)OC[C@H]1O[C@H](O)[C@H](O)[C@@H](O)[C@@H]1O |  |  | 8.46 |  | 7.40 |  | 1.4 | 0.633 | 0.5 | 
